Test results published in ChEMBL document CHEMBL4007421, “Discovery and Preclinical Characterization of 3-((4-(4-Chlorophenyl)-7-fluoroquinoline-3-yl)sulfonyl)benzonitrile, a Novel Non-acetylenic Metabotropic Glutamate Receptor 5 (mGluR5) Negative Allosteric Modulator for Psychiatric Indications” (J Med Chem, 2017).
Active and inactive are the calls of the source. No cut-off for these calls is given here.

Columns and labels:
[1] = Plasma protein binding in human; assay type: ADME, cell-free; settings: read-out: PPB (converted)
[2] = target: Cytochrome P450 2D6 (Homo sapiens, UniProt P10635); assay: Inhibition of CYP2D6 in human liver microsomes; assay type: ADME
[3] = Cmax in fasted male beagle dog at 1 mg/kg, po; assay type: ADME, organism-based, Canis lupus familiaris; parameters: dose 1 mg/kg, route oral; settings: in vivo
[4] = tested on: Rattus norvegicus; assay: Anxiolytic activity in Wistar rat assessed as increase in water drinking time during punished period at 10 mg/kg, po qd measured after first dosing by Vogel punished drinking conflict test; assay type: functional, organism-based
Summary of the method: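 Vogel punished-drinking test in rats after 24 h water deprivation, with 60 s unpunished drinking; oral 10 mg/kg given once daily for 19 days, vehicle group dosed only on Day 19 as first-dose control; plasma sampled right after test; n=10 per group; ANOVA with Duncan post-hoc.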

[5] = target: Metabotropic glutamate receptor 5 (Homo sapiens, UniProt P41594); assay: Displacement of [3H]M-MPEP from recombinant human mGluR5a expressed in human A18 cell membrane homogenate
[6] = target: Cytochrome P450 3A4 (Homo sapiens, UniProt P08684); assay: Inhibition of CYP3A4 in human liver microsomes; assay type: ADME
[7] = Terminal elimination half life in female Crl:CD(SD) rat at 4.5 mg/kg, po; assay type: ADME, organism-based; settings: in vivo, read-out: beta t1/2 (converted)
Summary of the method: (§1)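 Single-dose PK: i.v. and oral dosing in Crl:CD(SD) rats and beagle dogs, plus a pilot oral nasogastric study in Cynomolgus monkeys using a Type IV lipid formulation. Rat i.v. vehicle was 80% cosolvent. Monkeys were fasted from 2 h before until 2 h after dosing, n=3 per sex. Rats also received [14C]-labelled compound orally at 50 mg/kg, with total radioactivity followed. Parameters are means; monkey values are medians.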

[8] = Terminal elimination half life in fasted female beagle dog at 1 mg/kg, po; assay type: ADME, organism-based, Canis lupus familiaris; settings: in vivo, read-out: beta t1/2 (converted); summary of the method: as §1
[9] = tested on: Rattus norvegicus; assay: Anxiolytic activity in po dosed Wistar rat assessed as reduction in ultrasonic vocalization; assay type: functional
[10] = AUC in male beagle dog at 0.5 mg/kg, iv administered as infusion; assay type: ADME, organism-based, Canis lupus familiaris; settings: in vivo

Chain of Cytochrome P450 2D6 (P10635 whole entry): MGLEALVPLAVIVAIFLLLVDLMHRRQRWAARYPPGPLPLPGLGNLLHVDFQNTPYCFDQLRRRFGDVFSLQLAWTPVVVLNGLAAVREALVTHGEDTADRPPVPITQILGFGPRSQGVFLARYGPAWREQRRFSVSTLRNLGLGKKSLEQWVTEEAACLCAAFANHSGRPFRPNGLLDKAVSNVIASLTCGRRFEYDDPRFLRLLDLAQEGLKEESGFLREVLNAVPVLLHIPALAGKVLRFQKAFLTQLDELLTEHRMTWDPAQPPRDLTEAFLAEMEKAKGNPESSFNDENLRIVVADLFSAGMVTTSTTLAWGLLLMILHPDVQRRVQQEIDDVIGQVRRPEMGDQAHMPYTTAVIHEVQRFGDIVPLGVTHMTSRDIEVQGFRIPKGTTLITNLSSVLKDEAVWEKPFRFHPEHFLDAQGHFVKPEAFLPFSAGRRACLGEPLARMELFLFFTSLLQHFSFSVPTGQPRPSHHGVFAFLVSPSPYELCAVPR
Chain of Metabotropic glutamate receptor 5 (P41594 whole entry): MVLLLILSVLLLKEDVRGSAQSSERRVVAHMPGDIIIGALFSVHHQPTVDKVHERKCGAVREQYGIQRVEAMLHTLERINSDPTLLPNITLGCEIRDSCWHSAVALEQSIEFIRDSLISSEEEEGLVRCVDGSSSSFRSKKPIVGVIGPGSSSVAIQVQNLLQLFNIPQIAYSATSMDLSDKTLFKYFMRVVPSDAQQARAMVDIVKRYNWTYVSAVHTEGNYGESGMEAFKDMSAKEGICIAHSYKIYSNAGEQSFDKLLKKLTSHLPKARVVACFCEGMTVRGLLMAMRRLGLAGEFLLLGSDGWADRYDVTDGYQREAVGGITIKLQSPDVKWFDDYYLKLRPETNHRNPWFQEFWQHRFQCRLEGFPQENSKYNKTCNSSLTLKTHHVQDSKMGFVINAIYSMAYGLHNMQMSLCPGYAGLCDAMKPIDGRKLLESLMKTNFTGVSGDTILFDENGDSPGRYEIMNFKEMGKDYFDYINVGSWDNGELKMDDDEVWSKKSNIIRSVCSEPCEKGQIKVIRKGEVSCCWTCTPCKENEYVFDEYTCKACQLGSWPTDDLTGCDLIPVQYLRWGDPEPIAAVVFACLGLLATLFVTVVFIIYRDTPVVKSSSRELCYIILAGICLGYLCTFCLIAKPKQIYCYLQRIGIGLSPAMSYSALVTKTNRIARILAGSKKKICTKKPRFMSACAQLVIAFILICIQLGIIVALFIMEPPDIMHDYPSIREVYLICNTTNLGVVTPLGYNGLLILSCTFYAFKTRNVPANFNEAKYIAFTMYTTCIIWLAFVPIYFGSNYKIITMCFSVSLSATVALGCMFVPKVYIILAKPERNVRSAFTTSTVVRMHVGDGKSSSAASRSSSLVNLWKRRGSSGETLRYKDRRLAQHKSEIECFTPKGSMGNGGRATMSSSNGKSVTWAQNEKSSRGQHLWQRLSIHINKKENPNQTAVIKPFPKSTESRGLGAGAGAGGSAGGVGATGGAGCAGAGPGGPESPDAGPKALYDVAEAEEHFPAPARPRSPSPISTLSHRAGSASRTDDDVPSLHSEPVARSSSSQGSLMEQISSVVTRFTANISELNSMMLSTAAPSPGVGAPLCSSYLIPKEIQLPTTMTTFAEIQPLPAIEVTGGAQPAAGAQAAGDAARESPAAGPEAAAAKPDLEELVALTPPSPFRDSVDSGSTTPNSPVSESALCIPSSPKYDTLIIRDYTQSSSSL
Chain of Cytochrome P450 3A4 (P08684 whole entry): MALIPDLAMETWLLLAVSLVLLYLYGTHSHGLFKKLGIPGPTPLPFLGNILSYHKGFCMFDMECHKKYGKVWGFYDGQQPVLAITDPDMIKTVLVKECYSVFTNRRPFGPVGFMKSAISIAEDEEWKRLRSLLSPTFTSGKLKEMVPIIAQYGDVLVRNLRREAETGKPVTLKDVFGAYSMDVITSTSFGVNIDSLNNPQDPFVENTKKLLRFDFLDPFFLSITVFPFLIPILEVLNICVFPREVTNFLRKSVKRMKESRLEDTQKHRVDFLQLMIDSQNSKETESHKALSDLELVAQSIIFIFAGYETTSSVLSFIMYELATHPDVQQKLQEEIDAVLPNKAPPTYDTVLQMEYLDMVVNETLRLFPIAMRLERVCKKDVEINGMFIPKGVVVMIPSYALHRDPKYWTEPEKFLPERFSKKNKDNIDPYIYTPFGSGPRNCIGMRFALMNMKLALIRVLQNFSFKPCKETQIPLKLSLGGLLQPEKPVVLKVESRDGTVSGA

N#Cc1cccc(S(=O)(=O)c2cnc3cc(F)ccc3c2-c2ccc(Cl)cc2)c1
fraction unbound [1]: 0.0039 | IC50 [2]: > 10 µM | Cmax [3]: 492 nM | Activity [4]: Active | Ki [5]: 0.0049 µM | IC50 [6]: > 10 µM | half-life [7]: 6.3 h | half-life [8]: 10.7 h | Activity [9]: Dose-dependent effect | ED50 [9]: 1.5 mg/kg | AUC [10]: 3.07 µM·h
